# Source: ChEMBL document CHEMBL1141264, “Cucurbitane-type triterpenoids from the fruits of Momordica charantia and their cancer chemopreventive effects” (J Nat Prod, 2007)
# Tests used:
# Raji [1] = assay: Inhibition of TPA-induced Epstein-Barr virus early antigen in Raji cells at 100 mol ratio/TPA relative to control; values are per cent of control; settings: human gammaherpesvirus 4
# Raji [2] = assay: Inhibition of TPA-induced Epstein-Barr virus early antigen in Raji cells at 500 mol ratio/TPA relative to control; values are per cent of control; settings: human gammaherpesvirus 4
# Raji [3] = assay: Inhibition of TPA-induced Epstein-Barr virus early antigen in Raji cells at 10 mol ratio/TPA relative to control; values are per cent of control; settings: human gammaherpesvirus 4
# [4] = Cytotoxicity against human Raji cells assessed as cell viability at 1000 mol ratio/TPA relative to control; format: cell-based; settings: read-out: Activity
# Method in brief: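 Raji cells stimulated with TPA at 32 pmol (20 ng), taken as 100% positive control. Test compound added at mol ratio to TPA of 1000, 500, 100 or 10 (1000:1 = 32 nmol). EBV-EA induction expressed as % of positive control; Raji cell viability recorded as % at the 1000 ratio. IC50 as mol ratio to TPA inhibiting 50% of control.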
# Raji [5] = assay: Inhibition of TPA-induced Epstein-Barr virus early antigen in Raji cells at 1000 mol ratio/TPA relative to control; values are per cent of control; settings: human gammaherpesvirus 4
# [6] = Scavenging activity against NO generation in NOR1-induced cell culture; format: functional
# Method in brief: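 Cultured-cell screen for scavenging of NO released by the NO donor NOR 1. Activity expressed as inhibitory ratio (IR) against NOR 1 action, with glycyrrhizin and carboxy-PTIO as reference compounds.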
Compound,"level, % of control (Raji [1]) [%]","level, % of control (Raji [2]) [%]","level, % of control (Raji [3]) [%]",viability at 1000 mol ratio/TPA [4] [%],"level, % of control (Raji [5]) [%]",inhibitory ratio (IR) against NOR 1 action [6]
COc1cc(/C=C/C(=O)CC(=O)/C=C/c2ccc(O)c(OC)c2)ccc1O [CURCUMIN],81.8,22.8,100,70,0,
C=C(C)/C=C/C[C@@H](C)[C@H]1CC[C@@]2(C)[C@@H]3C=C[C@@]45O[C@@H](OC)[C@]3(CC[C@]12C)[C@@H]4CC[C@H](O[C@@H]1O[C@H](CO)[C@@H](O)[C@H](O)[C@H]1O)C5(C)C [CHARANTOSIDE I],81.1,35.4,100,70,12.6,
CO[C@H]1C=C2[C@@H](CC[C@H](O[C@@H]3O[C@H](CO)[C@@H](O)[C@H](O)[C@H]3O)C2(C)C)[C@]2(C=O)CC[C@]3(C)[C@@H]([C@H](C)C/C=C/C(C)(C)OC)CC[C@@]3(C)[C@H]12 [CHARANTOSIDE VIII],82.5,38.5,100,70,15.3,
COC1O[C@]23C=C[C@@H]4[C@@]1(CC[C@]1(C)[C@@H]([C@H](C)C/C=C/C(C)(C)OC)CC[C@@]41C)[C@@H]2CC[C@H](O[C@@H]1O[C@H](CO)[C@@H](O)[C@@H](O)[C@H]1O)C3(C)C (stereo partly drawn) [GOYAGLYCOSIDE D],80.3,34.2,100,70,11.2,
CC1=C(/C=C/C(C)=C/C=C/C(C)=C/C=C/C=C(C)/C=C/C=C(C)/C=C/C2=C(C)CCCC2(C)C)C(C)(C)CCC1,82.1,34.2,100,,8.6,
CO[C@@H]1O[C@]23C=C[C@@H]4[C@@]1(CC[C@]1(C)[C@@H]([C@H](C)C[C@H](C=C(C)C)OC)CC[C@@]41C)[C@@H]2CC[C@H](O[C@@H]1O[C@H](CO)[C@@H](O)[C@@H](O)[C@H]1O)C3(C)C [CHARANTOSIDE II],82.1,35,100,70,12.3,
C[C@H](C/C=C/C(C)(C)O)[C@H]1CC[C@@]2(C)[C@@H]3C=C[C@@]45OC[C@]3(CC[C@]12C)[C@@H]4CC[C@H](O[C@@H]1O[C@H](CO)[C@@H](O)[C@@H](O)[C@H]1O)C5(C)C [MOMORDICOSIDE F2],76.9,29.7,100,70,9.1,
C=C(C)/C=C/C[C@@H](C)[C@H]1CC[C@@]2(C)[C@@H]3[C@@H](OC)C=C4[C@@H](CC[C@H](O)C4(C)C)[C@]3(C=O)CC[C@]12C,75.4,22.5,95.3,70,0,1.6
C=C(C)/C=C/C[C@@H](C)[C@H]1CC[C@@]2(C)[C@@H]3C=C[C@@]45OC(=O)[C@]3(CC[C@]12C)[C@@H]4CC[C@H](O[C@@H]1O[C@H](CO)[C@@H](O)[C@H](O)[C@H]1O)C5(C)C [CHARANTOSIDE VII],75.1,28.1,100,70,9.9,
COC1O[C@]23C=C[C@@H]4[C@@]1(CC[C@]1(C)[C@@H]([C@H](C)C/C=C/C(C)(C)O)CC[C@@]41C)[C@@H]2CC[C@H](O)C3(C)C (stereo partly drawn),72.5,27.6,94.5,70,0,1.9
CC1(C)N([O])C(c2ccc(C(=O)O)cc2)=[N+]([O-])C1(C)C,,,,,,8
CO[C@@H](C=C(C)C)C[C@@H](C)[C@H]1CC[C@@]2(C)[C@@H]3C=C[C@@]45OC[C@]3(CC[C@]12C)[C@@H]4CC[C@H](O[C@@H]1O[C@H](CO)[C@@H](O)[C@H](O)[C@H]1O)C5(C)C [CHARANTOSIDE V],77,30.6,100,70,10.5,
CO[C@H](C=C(C)C)C[C@@H](C)[C@H]1CC[C@@]2(C)[C@@H]3[C@@H](OC)C=C4[C@@H](CC[C@H](O[C@@H]5O[C@H](CO)[C@@H](O)[C@H](O)[C@H]5O)C4(C)C)[C@]3(C)CC[C@]12C [KARAVILOSIDE I],83.7,39.2,100,70,16.1,
COC1O[C@]23C=C[C@@H]4[C@@]1(CC[C@]1(C)[C@@H]([C@H](C)C/C=C/C(C)(C)OC)CC[C@@]41C)[C@@H]2CC[C@H](O[C@@H]1O[C@H](CO)[C@@H](O)[C@H](O)[C@H]1O)C3(C)C (stereo partly drawn) [GOYAGLYCOSIDE C],80,33.7,100,70,13.5,
C=C(C)/C=C/C[C@@H](C)[C@H]1CC[C@@]2(C)[C@@H]3C=C[C@@]45OC[C@]3(CC[C@]12C)[C@@H]4CC[C@H](O[C@@H]1O[C@H](CO)[C@@H](O)[C@H](O)[C@H]1O)C5(C)C [CHARANTOSIDE III],82.1,36,100,70,12.9,
COC(C)(C)/C=C/C[C@@H](C)[C@H]1CC[C@@]2(C)[C@@H]3C=C[C@@]45OC[C@]3(CC[C@]12C)[C@@H]4CC[C@H](O[C@@H]1O[C@H](CO)[C@@H](O)[C@H](O)[C@H]1O)C5(C)C [MOMORDICOSIDE F1],78.1,31.5,100,70,11.3,
CO[C@H](C=C(C)C)C[C@@H](C)[C@H]1CC[C@@]2(C)[C@@H]3C=C[C@@]45OC[C@]3(CC[C@]12C)[C@@H]4CC[C@H](O[C@@H]1O[C@H](CO)[C@@H](O)[C@@H](O)[C@H]1O)C5(C)C [CHARANTOSIDE VI],82,35.9,100,70,12.7,
CO[C@H]1C=C2[C@@H](CC[C@H](O)C2(C)C)[C@]2(C=O)CC[C@]3(C)[C@@H]([C@H](C)C/C=C/C(C)(C)OC)CC[C@@]3(C)[C@H]12,77.5,33.7,97.3,70,0,1.5
C=C(C)/C=C/C[C@@H](C)[C@H]1CC[C@@]2(C)[C@@H]3C=C[C@@]45OC[C@]3(CC[C@]12C)[C@@H]4CC[C@H](O[C@@H]1O[C@H](CO)[C@@H](O)[C@@H](O)[C@H]1O)C5(C)C [CHARANTOSIDE IV],81.1,35,100,70,12.1,
